Active and inactive are the calls of the source. No cut-off for these calls is given here.
What was measured:
[1] = tested on: A549; experiment: Antiproliferative activity against human A549 cells after 48 hrs by SRB method; assay type: functional, cell-based; conditions: A549, 48 h
In short: (§1)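 SRB assay. Cells in DMEM high glucose with 10% FBS were seeded at 5000/well and grown 24 h; a day-0 plate was fixed at that point. Compounds were added in triplicate for 48 h. Cells were fixed with TCA at 4 °C for 1 h, stained with 0.4% SRB, and the dye was solubilized in 10 mM Tris pH 10.4. OD was read at 515 nm with day-0 OD subtracted. IC50 came from nonlinear regression of dose–response curves from at least two independent experiments.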

[2] = Antiproliferative activity against human CNE2 cells after 48 hrs by SRB method; assay type: functional, cell-based; conditions: CNE-2, 48 h
In short: (§2)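 SRB assay. Cells in DMEM high glucose with 10% FBS were seeded at 5000/well and grown 24 h; a day-0 plate was fixed at that point. Compounds were added in triplicate for 48 h. IC50 came from nonlinear regression of dose–response curves from at least two independent experiments.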

[3] = tested on: SW480; experiment: Antiproliferative activity against human SW480 cells after 48 hrs by SRB method; assay type: functional, cell-based; conditions: SW480, 48 h; in short: as §2
[4] = tested on: MCF7; experiment: Antiproliferative activity against human MCF7 cells after 48 hrs by SRB method; assay type: functional, cell-based; conditions: MCF7, 48 h; in short: as §2
[5] = tested on: HepG2; experiment: Antiproliferative activity against human HepG2 cells after 48 hrs by SRB method; assay type: functional, cell-based; conditions: HepG2, 48 h; in short: as §2
[6] = target: Tubulin (Homo sapiens) (UniProt P68371+Q9H4B7+P0DPH7+P68366+Q13509+Q71U36+P04350+Q3ZCM7+P07437+P68363+Q9BQE3+Q6PEY2+Q13885+Q9BVA1+Q9BUF5); experiment: Inhibition of tubulin polymerization (unknown origin) at 5 uM by DAPI staining-based fluorescence microscopy; assay type: protein-complex assay
[7] = tested on: A2780; experiment: Antiproliferative activity against human A2780 cells after 48 hrs by SRB method; assay type: functional, cell-based; conditions: A2780, 48 h; in short: as §2
[8] = tested on: A2780; experiment: Antiproliferative activity against taxol-resistant human A2780 cells after 48 hrs by SRB method; assay type: functional, cell-based; conditions: A2780, 48 h; in short: as §2
[9] = Antiproliferative activity against human HCT8 cells after 48 hrs by SRB method; assay type: functional, cell-based; conditions: HCT-8, 48 h; in short: as §2
[10] = Antiproliferative activity against vincristine-resistant human HCT8 cells after 48 hrs by SRB method; assay type: functional, cell-based; conditions: HCT-8, 48 h; in short: as §1
[11] = tested on: A549; experiment: Antiproliferative activity against cis-platinum-resistant human A549 cells after 48 hrs by SRB method; assay type: functional, cell-based; conditions: A549, 48 h; in short: as §1
[12] = tested on: MCF7; experiment: Antiproliferative activity against doxorubicin-resistant human MCF7 cells after 48 hrs by SRB method; assay type: functional, cell-based; conditions: MCF7, 48 h; in short: as §2
[13] = tested on: A2780; experiment: Drug resistance index, ratio of IC50 for taxol-resistant human A2780 cells to IC50 for human A2780 cells; assay type: functional
In short: (§3)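 Drug resistance index = IC50 in the resistant line / IC50 in its parental line. […] Pairs: A549/CDDP vs A549, MCF-7/DOX vs MCF-7, A2780/TAX vs A2780, HCT-8/VCT vs HCT-8.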

[14] = Drug resistance index, ratio of IC50 for vincristine-resistant human HCT8 cells to IC50 for human HCT8 cells; assay type: functional, HCT-8; in short: as §3
[15] = tested on: A549; experiment: Drug resistance index, ratio of IC50 for cis-platinum-resistant human A549 cells to IC50 for human A549 cells; assay type: functional; in short: as §3
[16] = tested on: MCF7; experiment: Drug resistance index, ratio of IC50 for doxorubicin-resistant human MCF7 cells to IC50 for human MCF7 cells; assay type: functional; in short: as §3
[17] = tested on: A549; experiment: Cell cycle arrest in human A549 cells assessed as accumulation at G2/M phase at 7.81 to 250 nM after 24 hrs by Hoechst 33342 staining-based ArrayScanVTI analysis; assay type: functional
In short: (§4)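 A549 cells were seeded at 5000/well, cultured overnight, then treated 24 h over a 7.81–250 concentration series. Cells were fixed in prewarmed paraformaldehyde 10 min, permeabilized with Triton X-100, and nuclei stained with Hoechst 33342. Imaging was by ArrayScan VTI high-content analysis. Phase percentage = cells within a gated fluorescence intensity / total cells counted.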

[18] = tested on: A549; experiment: Cell cycle arrest in human A549 cells assessed as accumulation at G2/M phase at 125 nM after 24 hrs by Hoechst 33342 staining-based ArrayScanVTI analysis; assay type: functional; in short: as §4
[19] = target: Tubulin; experiment: Inhibition of tubulin polymerization (unknown origin) by DAPI staining-based fluorescence microscopy; assay type: protein-complex assay, Homo sapiens
In short: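 Purified tubulin (99% pure; 20 μM as supplied) mixed with compound in general tubulin buffer (80 mM PIPES pH 6.9, 2.0 mM MgCl₂, 0.5 mM EGTA) with 1 mM GTP, 20% glycerol and DAPI reporter. Polymerization tracked kinetically at 37 °C as fluorescence rise (ex 360, em 450 nm). Duplicate wells per concentration. IC50 from at least two independent experiments.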

[20] = tested on: A549; experiment: Cell cycle arrest in human A549 cells assessed as accumulation at G2/M phase at 31.25 nM after 24 hrs by Hoechst 33342 staining-based ArrayScanVTI analysis; assay type: functional
[21] = tested on: A549; experiment: Induction of apoptosis in human A549 cells assessed as late apoptotic cells at 0.25 uM after 48 hrs by Annexin V-FITC/propidium iodide staining-based flow cytometry (reference value: 0.10%); assay type: functional
[22] = tested on: A549; experiment: Induction of apoptosis in human A549 cells assessed as early apoptotic cells at 0.25 uM after 48 hrs by Annexin V-FITC/propidium iodide staining-based flow cytometry (reference value: 0.47%); assay type: functional
[23] = tested on: A549; experiment: Induction of apoptosis in human A549 cells assessed as necrotic cells at 0.25 uM after 48 hrs by Annexin V-FITC/propidium iodide staining-based flow cytometry (reference value: 0.06%); assay type: functional
[24] = tested on: A549; experiment: Induction of apoptosis in human A549 cells assessed as viable cells at 0.25 uM after 48 hrs by Annexin V-FITC/propidium iodide staining-based flow cytometry (reference value: 99.37%); assay type: functional; conditions: A549, 48 h, read-out: Activity

| Compound | IC50 [1] [nM] | IC50 [2] [nM] | IC50 [3] [nM] | IC50 [4] [nM] | IC50 [5] [nM] | inhibition [6] | also measured |
| --- | --- | --- | --- | --- | --- | --- | --- |
| COc1ccc(/C=C/C(=O)c2ccccc2-c2ccc(OC)c(OC)c2)cc1OC | 8500 | 2500 | 7600 | 4900 | 3200 | inactive | – |
| COc1cc(/C=C/C(=O)c2ccccc2-c2ccc(F)cc2)ccc1O | 7600 | 2500 | 6600 | 4000 | 2800 | inactive | – |
| COc1ccc(/C=C/C(=O)c2ccccc2-c2ccc(F)cc2)cc1 | 140 | 53 | 61 | 670 | 93 | – | IC50 [7]: 170 nM; IC50 [8]: 690 nM; IC50 [9]: 220 nM; IC50 [10]: 230 nM; IC50 [11]: 210 nM; IC50 [12]: 120 nM; Ratio IC50 [13]: 4.1; Ratio IC50 [14]: 1; Ratio IC50 [15]: 1.1; Ratio IC50 [16]: 0.29; Activity [17]: Active; Activity [18]: Active; IC50 [19]: 1800 nM |
| COc1cc2c(c(OC)c1OC)-c1ccc(OC)c(=O)cc1[C@@H](NC(C)=O)CC2 [COLCHICINE] | 50 | – | – | – | – | – | Activity [20]: Active; Activity [21]: 37.72%; Activity [22]: 36.19%; Activity [23]: 6.93%; viability at 0.25 µM [24]: 19.2% |

Reference: ChEMBL document CHEMBL3393048, “Discovery of potent cytotoxic ortho-aryl chalcones as new scaffold targeting tubulin and mitosis with affinity-based fluorescence” (J Med Chem, 2014)
